Measured values from the M2OR odorant receptor database.

Tests used:
Settings in all cases: stereoisomer not certain
Or1m1 (Mus musculus) = biological target: T1, Or1m1 (Mus musculus) (UniProt Q8VFM9)
T1 sequence (whole entry): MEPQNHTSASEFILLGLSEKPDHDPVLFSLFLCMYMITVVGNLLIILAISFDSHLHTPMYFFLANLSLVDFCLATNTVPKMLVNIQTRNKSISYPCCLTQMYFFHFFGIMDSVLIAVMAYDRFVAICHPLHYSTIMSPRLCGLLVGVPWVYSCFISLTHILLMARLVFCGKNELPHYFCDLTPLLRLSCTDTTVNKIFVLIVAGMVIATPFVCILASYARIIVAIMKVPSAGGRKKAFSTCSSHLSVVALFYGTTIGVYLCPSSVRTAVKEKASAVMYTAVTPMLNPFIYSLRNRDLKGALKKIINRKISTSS
In short: (§1)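 Assay methods differ from source to source, frequently being transient luciferase assays in mammalian cell lines. For each receptor–molecule pair, the label responsive (active) applies when the original authors judged the measured signal statistically different from baseline, and non-responsive (inactive) applies otherwise.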

Or5ar1 (Mus musculus) = biological target: T2, Or5ar1 (Mus musculus) (UniProt Q8VGS3)
T2 sequence (whole entry): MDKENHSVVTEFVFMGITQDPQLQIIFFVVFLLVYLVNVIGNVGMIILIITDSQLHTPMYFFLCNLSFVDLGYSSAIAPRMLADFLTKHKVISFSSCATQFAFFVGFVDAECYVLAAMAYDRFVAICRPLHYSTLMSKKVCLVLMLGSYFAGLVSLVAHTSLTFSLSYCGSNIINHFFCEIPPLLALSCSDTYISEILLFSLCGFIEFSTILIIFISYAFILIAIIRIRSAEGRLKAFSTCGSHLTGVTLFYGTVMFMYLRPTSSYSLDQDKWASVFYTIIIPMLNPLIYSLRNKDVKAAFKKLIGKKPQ
In short: as §1

UniProt A2ATE5 = biological target: T3, UniProt A2ATE5
T3 sequence (whole entry): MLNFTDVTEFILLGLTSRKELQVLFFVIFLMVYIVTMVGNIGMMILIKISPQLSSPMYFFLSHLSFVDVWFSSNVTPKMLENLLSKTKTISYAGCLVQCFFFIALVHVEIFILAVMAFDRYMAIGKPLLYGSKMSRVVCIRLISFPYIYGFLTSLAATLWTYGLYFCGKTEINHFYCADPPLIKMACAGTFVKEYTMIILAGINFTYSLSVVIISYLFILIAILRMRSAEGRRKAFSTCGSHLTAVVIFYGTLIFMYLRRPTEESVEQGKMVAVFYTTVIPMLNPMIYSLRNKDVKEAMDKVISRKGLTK
In short: as §1

UniProt A2AVB0 = biological target: T4, UniProt A2AVB0
T4 sequence (whole entry): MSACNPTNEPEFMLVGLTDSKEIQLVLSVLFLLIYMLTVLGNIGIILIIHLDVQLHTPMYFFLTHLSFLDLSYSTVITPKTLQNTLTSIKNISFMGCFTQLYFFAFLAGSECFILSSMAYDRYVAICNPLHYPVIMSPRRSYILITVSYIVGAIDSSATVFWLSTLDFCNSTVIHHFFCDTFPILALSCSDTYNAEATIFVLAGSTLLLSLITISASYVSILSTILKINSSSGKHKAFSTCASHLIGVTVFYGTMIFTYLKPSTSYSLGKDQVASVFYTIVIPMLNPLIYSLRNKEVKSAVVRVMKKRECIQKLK
In short: as §1

UniProt E9PVX1 = biological target: T5, UniProt E9PVX1
T5 sequence (whole entry): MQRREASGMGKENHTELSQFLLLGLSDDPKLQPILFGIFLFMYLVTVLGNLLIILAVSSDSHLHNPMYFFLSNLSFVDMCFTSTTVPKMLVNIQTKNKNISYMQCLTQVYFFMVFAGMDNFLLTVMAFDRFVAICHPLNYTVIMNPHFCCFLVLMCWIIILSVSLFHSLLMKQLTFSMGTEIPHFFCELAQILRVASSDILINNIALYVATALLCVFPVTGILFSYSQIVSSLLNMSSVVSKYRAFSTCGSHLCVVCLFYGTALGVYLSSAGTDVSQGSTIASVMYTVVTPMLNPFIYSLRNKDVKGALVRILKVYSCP
In short: as §1

UniProt E9PZ66 = biological target: T6, UniProt E9PZ66
T6 sequence (whole entry): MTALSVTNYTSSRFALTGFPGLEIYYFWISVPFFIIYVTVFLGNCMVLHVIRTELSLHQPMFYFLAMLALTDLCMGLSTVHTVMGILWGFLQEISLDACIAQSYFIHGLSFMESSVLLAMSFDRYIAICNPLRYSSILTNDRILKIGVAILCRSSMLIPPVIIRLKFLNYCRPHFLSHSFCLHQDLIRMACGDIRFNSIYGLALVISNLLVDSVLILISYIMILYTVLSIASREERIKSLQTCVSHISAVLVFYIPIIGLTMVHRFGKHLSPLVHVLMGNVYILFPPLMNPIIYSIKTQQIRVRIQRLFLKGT
In short: as §1

UniProt E9Q4X7 = biological target: T7, UniProt E9Q4X7
T7 sequence (whole entry): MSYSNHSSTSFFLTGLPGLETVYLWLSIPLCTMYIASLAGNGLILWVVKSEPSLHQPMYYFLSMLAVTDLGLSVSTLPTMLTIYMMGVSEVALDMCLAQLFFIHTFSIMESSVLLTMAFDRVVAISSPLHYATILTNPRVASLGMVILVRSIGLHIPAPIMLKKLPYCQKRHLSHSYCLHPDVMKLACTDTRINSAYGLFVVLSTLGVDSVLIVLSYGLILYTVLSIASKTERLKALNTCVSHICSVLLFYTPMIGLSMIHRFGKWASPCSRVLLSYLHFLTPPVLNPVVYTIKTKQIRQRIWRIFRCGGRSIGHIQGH
In short: as §1

UniProt E9Q546 = biological target: T8, UniProt E9Q546
T8 sequence (whole entry): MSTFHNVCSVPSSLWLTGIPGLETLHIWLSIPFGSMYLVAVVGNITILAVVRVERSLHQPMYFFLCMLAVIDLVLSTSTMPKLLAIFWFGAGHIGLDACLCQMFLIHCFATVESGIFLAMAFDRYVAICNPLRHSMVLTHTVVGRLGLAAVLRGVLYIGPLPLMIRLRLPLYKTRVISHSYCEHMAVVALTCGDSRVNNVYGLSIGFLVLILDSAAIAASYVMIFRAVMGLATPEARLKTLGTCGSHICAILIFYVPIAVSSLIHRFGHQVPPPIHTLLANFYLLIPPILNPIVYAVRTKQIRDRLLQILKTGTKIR
In short: as §1

UniProt E9Q6Z7 = biological target: T9, UniProt E9Q6Z7
T9 sequence (whole entry): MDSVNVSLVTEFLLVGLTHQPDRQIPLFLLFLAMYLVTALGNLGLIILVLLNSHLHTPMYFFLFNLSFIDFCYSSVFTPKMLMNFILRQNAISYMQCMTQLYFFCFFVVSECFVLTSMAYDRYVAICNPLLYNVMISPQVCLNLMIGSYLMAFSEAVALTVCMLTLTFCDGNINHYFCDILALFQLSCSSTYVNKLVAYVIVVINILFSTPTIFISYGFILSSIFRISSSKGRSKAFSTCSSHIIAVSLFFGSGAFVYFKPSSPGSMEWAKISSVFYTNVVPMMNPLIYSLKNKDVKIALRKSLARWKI
In short: as §1

UniProt L7MU75 = biological target: T10, UniProt L7MU75
T10 sequence (whole entry): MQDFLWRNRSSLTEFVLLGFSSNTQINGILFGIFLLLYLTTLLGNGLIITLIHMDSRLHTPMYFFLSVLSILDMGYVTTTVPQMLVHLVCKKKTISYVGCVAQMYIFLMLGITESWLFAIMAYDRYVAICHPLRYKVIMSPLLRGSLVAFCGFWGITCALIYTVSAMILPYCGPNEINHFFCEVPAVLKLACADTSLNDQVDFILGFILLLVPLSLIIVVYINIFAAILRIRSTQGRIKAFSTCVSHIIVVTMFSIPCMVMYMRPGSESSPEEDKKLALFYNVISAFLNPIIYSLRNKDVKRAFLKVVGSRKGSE
In short: as §1

Measured: odorant receptor agonist call

O=Cc1ccccc1
not listed: UniProt L7MU75
inactive: all other assays above

O=CC=Cc1ccccc1
inactive: all assays above

COc1ccc(C=O)cc1
inactive: all assays above

CCCCCCC(Br)C(=O)O (centres undefined)
inactive: all assays above
